Data taken from ChEMBL document CHEMBL3352639, “Synthesis and biological evaluation of thienopyrimidine derivatives as GPR119 agonists” (Bioorg Med Chem Lett, 2014).
Active and inactive are the calls of the source. The rule behind the calls is not given here.

What was measured:
Cytochrome P450 2C19 = Cytochrome P450 2C19 (Homo sapiens, UniProt P33261); test: Inhibition of CYP2C19 (unknown origin); assay type: ADME
[1] = Metabolic stability in rat liver microsomes assessed as compound remaining at 1 uM after 30 mins by LC/MS/MS analysis; assay type: ADME; conditions: read-out: Stability
Cytochrome P450 2E1 = Cytochrome P450 2E1 (Homo sapiens, UniProt P05181); test: Induction of CYP2E1 (unknown origin); assay type: ADME
Cytochrome P450 2C9 [2] = molecular target: T1, Cytochrome P450 2C9 (Homo sapiens, UniProt P11712); test: Induction of CYP2C9 (unknown origin); assay type: ADME
Mus musculus = test: Antidiabetic activity in C57BL/6 mouse assessed as reduction in plasma glucose AUC at 15 mg/kg by OGTT; assay type: functional, organism-based; parameters: dose 15 mg/kg
Outline: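 OGTT in normal mice, n = 7 per group. Plasma glucose was followed over the test, and efficacy was taken as the AUC of glucose concentration. Data are given as means ± SEM.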

Cytochrome P450 2C9 [3] = molecular target: T1, Cytochrome P450 2C9; test: Inhibition of CYP2C9 (unknown origin); assay type: ADME
Cytochrome P450 3A4 [4] = molecular target: T2, Cytochrome P450 3A4 (Homo sapiens, UniProt P08684); test: Induction of CYP3A4 (unknown origin); assay type: ADME
Cytochrome P450 1A2 [5] = molecular target: T3, Cytochrome P450 1A2 (Homo sapiens, UniProt P05177); test: Induction of CYP1A2 (unknown origin); assay type: ADME
T3 sequence (P05177 whole entry): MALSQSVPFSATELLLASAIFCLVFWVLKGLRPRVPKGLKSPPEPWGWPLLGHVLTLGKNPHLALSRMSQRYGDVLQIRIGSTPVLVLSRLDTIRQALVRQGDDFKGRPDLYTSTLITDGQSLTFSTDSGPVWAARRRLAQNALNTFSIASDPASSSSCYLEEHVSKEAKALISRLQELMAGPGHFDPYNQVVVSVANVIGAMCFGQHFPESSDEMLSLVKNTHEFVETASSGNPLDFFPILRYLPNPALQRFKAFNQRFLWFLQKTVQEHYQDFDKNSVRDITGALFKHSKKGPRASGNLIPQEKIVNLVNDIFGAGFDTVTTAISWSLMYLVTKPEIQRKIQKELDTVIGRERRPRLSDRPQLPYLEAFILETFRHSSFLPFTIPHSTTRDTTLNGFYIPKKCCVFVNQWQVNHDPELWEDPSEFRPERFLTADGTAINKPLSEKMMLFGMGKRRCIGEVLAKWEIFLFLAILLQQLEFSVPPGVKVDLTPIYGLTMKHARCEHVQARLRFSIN

Cytochrome P450 2B6 [6] = molecular target: T4, Cytochrome P450 2B6 (Homo sapiens, UniProt P20813); test: Inhibition of CYP2B6 (unknown origin); assay type: ADME
T4 sequence (P20813 whole entry): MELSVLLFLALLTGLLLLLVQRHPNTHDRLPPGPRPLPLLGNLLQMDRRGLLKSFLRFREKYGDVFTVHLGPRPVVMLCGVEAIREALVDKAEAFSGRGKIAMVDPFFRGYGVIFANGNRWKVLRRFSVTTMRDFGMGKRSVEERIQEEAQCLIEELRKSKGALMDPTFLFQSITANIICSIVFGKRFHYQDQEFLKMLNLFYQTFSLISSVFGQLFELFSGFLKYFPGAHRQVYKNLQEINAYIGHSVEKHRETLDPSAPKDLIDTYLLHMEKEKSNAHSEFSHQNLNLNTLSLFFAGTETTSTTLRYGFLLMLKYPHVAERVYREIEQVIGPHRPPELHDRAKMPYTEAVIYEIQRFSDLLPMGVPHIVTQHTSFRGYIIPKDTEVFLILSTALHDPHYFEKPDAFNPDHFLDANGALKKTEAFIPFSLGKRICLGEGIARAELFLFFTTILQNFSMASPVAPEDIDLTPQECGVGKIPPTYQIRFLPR

[7] = molecular target: T5, Glucose-dependent insulinotropic receptor (Homo sapiens, UniProt Q8TDV5); test: Agonist activity at human GPR119 expressed in CHO-K1 cells after 24 hrs by CRE-luciferase assay; assay type: functional, cell-based
T5 sequence (Q8TDV5 whole entry): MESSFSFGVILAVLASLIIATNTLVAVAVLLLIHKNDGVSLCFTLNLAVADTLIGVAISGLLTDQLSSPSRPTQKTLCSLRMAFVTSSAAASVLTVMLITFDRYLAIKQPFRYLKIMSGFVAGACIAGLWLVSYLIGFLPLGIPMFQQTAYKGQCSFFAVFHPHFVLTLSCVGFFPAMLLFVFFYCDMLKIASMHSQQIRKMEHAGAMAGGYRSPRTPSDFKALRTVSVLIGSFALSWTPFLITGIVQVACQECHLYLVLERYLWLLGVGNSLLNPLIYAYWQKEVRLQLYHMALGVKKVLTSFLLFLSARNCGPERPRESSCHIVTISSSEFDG

Cytochrome P450 2B6 [8] = molecular target: T4, Cytochrome P450 2B6; test: Induction of CYP2B6 (unknown origin); assay type: ADME
Cytochrome P450 1A2 [9] = molecular target: T3, Cytochrome P450 1A2; test: Inhibition of CYP1A2 (unknown origin); assay type: ADME
HFL1 = test: Cytotoxicity against human HFL1 cells; assay type: cell-based
[10] = Metabolic stability in human liver microsomes assessed as compound remaining at 1 uM after 30 mins by LC/MS/MS analysis; assay type: ADME; conditions: read-out: Stability
Beta-TC6 = test: Increase in glucose-stimulated insulin release in mouse BetaTC6 cells after 1 hr by ELISA; assay type: functional, cell-based
Outline: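 GSIS was measured in the TC-6 pancreatic beta-cell line exposed to compound over 10 nM to 100 nM, with insulin secretion read under glucose stimulation.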

[11] = Cytotoxicity against chinese hamster CHOK1 cells; assay type: cell-based; conditions: Cricetulus griseus, CHO-K1
[12] = molecular target: T6, Glucose-dependent insulinotropic receptor (Homo sapiens) (UniProt Q8TDV5); test: Activation of human GPR119 expressed in CHO-K1 cells at 1 uM after 24 hrs by CRE-luciferase assay relative to GSK1292263; assay type: functional, cell-based
T6 sequence (whole entry): T5 sequence (Q8TDV5 whole entry)

Cytochrome P450 2D6 = Cytochrome P450 2D6 (Homo sapiens, UniProt P10635); test: Inhibition of CYP2D6 (unknown origin); assay type: ADME
hERG (KCNH2) = hERG (KCNH2) (Homo sapiens, UniProt Q12809); test: Inhibition of human ERG at 10 uM
Outline: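 hERG liability was assessed in a binding-assay format, reported as percent inhibition with the compound at 10 μM.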

Cytochrome P450 3A4 [13] = molecular target: T2, Cytochrome P450 3A4; test: Inhibition of CYP3A4 (unknown origin); assay type: ADME
[14] = Cytotoxicity against mouse NIH/3T3 cells; assay type: cell-based; conditions: NIH3T3
L929 = test: Cytotoxicity against mouse L929 cells; assay type: cell-based
Cytochrome P450 2A6 = molecular target: T7, Cytochrome P450 2A6 (Homo sapiens, UniProt P11509); test: Inhibition of CYP2A6 (unknown origin); assay type: ADME
T7 sequence (P11509 whole entry): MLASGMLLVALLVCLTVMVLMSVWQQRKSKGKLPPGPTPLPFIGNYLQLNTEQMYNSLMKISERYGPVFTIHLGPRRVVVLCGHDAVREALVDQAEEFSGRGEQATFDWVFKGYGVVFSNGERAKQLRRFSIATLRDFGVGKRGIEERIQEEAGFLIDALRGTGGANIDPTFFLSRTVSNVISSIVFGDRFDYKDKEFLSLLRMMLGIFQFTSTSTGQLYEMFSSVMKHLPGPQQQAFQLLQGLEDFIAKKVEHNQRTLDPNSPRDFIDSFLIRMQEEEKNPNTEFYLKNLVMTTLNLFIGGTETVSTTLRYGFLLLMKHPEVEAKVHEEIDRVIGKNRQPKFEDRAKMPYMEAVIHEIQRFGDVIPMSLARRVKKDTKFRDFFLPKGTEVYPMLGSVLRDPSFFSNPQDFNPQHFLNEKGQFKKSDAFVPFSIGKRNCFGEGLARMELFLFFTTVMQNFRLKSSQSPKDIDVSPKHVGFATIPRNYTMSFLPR

T1 sequence (P11712 whole entry): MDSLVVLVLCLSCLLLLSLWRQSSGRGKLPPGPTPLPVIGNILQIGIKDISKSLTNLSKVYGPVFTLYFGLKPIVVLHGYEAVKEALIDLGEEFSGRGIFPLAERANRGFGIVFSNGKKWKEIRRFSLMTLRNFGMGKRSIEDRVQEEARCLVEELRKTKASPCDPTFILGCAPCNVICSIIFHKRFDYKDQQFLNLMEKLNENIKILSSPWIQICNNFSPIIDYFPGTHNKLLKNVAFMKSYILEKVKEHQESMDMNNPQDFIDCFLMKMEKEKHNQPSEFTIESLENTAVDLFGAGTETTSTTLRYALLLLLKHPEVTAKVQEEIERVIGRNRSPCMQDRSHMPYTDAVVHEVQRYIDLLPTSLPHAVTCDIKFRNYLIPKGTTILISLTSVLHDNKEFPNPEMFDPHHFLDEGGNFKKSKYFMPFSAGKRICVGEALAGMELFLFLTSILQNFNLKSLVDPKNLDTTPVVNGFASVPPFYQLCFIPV
T2 sequence (P08684 whole entry): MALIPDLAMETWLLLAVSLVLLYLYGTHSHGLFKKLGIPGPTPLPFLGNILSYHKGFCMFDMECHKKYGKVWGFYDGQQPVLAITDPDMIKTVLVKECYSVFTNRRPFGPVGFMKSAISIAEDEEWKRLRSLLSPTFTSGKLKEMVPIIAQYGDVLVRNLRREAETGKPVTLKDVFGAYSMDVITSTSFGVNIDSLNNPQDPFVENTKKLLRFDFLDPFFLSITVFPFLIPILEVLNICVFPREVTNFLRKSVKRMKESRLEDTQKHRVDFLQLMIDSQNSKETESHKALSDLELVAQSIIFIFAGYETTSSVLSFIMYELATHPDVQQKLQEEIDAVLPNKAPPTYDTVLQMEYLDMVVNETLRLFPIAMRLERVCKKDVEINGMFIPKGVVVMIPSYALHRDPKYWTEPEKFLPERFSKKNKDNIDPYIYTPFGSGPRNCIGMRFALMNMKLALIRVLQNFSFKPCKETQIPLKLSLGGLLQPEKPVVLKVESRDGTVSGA
Sequence of Cytochrome P450 2D6 (P10635 whole entry): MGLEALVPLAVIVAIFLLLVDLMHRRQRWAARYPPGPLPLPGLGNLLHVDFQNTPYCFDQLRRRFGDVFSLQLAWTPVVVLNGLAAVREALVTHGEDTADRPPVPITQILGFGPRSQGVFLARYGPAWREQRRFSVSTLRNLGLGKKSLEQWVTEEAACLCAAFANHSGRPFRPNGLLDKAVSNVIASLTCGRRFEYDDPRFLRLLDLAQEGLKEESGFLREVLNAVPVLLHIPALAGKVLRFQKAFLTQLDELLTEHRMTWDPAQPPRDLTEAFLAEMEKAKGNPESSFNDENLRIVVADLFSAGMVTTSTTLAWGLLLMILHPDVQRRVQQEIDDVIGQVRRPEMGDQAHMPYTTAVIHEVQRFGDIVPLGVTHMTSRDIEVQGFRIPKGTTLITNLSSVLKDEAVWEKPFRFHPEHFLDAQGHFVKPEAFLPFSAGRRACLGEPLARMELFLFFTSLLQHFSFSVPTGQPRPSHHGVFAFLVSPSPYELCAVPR
Sequence of Cytochrome P450 2E1 (P05181 whole entry): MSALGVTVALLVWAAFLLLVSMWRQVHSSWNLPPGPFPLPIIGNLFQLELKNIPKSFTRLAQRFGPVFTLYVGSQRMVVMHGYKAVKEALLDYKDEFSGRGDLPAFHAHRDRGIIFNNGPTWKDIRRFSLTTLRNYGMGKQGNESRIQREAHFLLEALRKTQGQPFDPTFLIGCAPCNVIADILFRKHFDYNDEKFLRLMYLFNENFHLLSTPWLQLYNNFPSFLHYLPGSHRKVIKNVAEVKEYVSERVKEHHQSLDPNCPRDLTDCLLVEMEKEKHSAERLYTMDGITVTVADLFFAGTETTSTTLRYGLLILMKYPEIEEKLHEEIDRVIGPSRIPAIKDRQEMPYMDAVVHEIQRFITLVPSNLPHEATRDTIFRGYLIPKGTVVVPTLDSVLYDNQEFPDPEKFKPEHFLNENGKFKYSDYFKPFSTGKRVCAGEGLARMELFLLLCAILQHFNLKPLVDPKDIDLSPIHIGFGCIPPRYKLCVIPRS
Sequence of hERG (KCNH2) (Q12809 whole entry): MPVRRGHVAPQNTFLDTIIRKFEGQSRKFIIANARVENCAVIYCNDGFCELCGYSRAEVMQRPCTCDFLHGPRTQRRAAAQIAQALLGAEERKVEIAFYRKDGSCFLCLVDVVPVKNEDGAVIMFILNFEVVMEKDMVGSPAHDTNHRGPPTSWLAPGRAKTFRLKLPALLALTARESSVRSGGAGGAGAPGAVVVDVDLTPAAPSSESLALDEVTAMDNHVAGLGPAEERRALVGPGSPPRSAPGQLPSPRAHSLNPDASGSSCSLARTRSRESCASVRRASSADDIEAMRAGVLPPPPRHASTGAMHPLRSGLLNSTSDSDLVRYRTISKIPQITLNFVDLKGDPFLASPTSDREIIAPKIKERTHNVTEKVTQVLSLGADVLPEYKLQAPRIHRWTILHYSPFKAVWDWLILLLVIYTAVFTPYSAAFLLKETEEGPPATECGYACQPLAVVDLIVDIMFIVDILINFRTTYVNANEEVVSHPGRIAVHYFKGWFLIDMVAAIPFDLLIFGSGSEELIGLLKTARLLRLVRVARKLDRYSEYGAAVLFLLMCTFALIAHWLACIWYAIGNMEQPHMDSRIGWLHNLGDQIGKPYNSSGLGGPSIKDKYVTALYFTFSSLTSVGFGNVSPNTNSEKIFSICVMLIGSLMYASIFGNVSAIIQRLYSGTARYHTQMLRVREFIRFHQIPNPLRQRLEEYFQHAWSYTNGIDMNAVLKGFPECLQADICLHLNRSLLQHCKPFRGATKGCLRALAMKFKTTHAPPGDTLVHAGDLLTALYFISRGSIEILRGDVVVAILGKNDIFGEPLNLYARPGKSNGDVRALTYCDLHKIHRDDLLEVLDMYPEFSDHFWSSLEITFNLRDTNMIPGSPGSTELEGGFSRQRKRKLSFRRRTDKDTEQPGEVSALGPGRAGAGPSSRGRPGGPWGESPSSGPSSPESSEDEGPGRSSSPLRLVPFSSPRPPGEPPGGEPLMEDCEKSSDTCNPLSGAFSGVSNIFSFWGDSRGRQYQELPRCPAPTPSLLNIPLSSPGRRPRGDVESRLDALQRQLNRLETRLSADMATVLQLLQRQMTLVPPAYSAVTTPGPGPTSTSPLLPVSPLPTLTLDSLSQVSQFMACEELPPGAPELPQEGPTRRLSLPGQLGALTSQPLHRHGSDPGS
Sequence of Cytochrome P450 2C19 (P33261 whole entry): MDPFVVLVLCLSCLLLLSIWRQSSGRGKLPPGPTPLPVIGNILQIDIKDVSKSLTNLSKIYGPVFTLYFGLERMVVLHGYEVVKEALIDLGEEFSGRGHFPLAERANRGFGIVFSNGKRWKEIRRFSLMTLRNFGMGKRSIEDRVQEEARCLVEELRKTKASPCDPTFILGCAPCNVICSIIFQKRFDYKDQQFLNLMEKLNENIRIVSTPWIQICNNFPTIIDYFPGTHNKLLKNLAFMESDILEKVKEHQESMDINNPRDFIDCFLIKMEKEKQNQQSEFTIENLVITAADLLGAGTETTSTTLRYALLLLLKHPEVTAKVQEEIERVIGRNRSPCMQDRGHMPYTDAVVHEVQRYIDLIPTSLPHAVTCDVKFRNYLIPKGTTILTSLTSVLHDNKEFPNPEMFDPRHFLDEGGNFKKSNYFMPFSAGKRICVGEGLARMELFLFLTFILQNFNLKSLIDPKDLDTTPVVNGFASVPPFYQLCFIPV

For `CN(c1ncnc2cc(-c3ccc(S(C)(=O)=O)cc3F)sc12)C1CCN(C(=O)OC(C)(C)C)CC1`, the “inhibition (INH)” value (Cytochrome P450 2C19) was “Not Active”, the remaining at 0.5 h, 1 µM [1] was > 95% and the Activity (Cytochrome P450 2E1) was “Not Active”. The Activity (Cytochrome P450 2C9 [2]) was “Not Active”, the Activity (Mus musculus) was “Active” and the IC50 (Cytochrome P450 2C9 [3]) was 76800 nM. For the same compound, the Activity (Cytochrome P450 3A4 [4]) was “Not Active”, the Activity (Cytochrome P450 1A2 [5]) was “Not Active” and the “inhibition (INH)” value (Cytochrome P450 2B6 [6]) was “Not Active”. The EC50 [7] was 3 nM, the Activity (Cytochrome P450 2B6 [8]) was “Not Active” and the “inhibition (INH)” value (Cytochrome P450 1A2 [9]) was “Not Active”. For the same compound, the IC50 (HFL1) was > 100000 nM, the remaining at 0.5 h, 1 µM [10] was > 95% and the Activity (Beta-TC6) was “Dose-dependent effect”. For the same compound, the IC50 [11] was 53400 nM, the Activity [12] was 94% and the “inhibition (INH)” value (Cytochrome P450 2D6) was “Not Active”. The inhibition at 10 µM (hERG (KCNH2)) was 13%, the “inhibition (INH)” value (Cytochrome P450 3A4 [13]) was “Not Active” and the IC50 [14] was 49800 nM. The IC50 (L929) was 65800 nM and the “inhibition (INH)” value (Cytochrome P450 2A6) was “Not Active”.

For `CN(c1ncnc2cc(-c3ccc(S(C)(=O)=O)cc3F)sc12)C1CCN(C(=O)C2CC2)CC1`, the Activity [12] was 65%.

With `CCN(c1ncnc2cc(-c3ccc(S(C)(=O)=O)cc3F)sc12)C1CCN(C(=O)OC(C)(C)C)CC1` the Activity [12] was 45%.

`CC(C)S(=O)(=O)N1CCC(N(C)c2ncnc3cc(-c4ccc(S(C)(=O)=O)cc4)sc23)CC1` showed an EC50 [7] of 1200 nM and an Activity [12] of 70%.

Work on `CCc1cnc(N2CCC(Nc3ncnc4cc(-c5ccc(S(C)(=O)=O)cc5)sc34)CC2)nc1` yielded an Activity [12] of 49%.

In the case of `CN(c1ncnc2cc(-c3ccc(S(C)(=O)=O)cc3F)sc12)C1CCN(C(=O)OC2(C)CC2)CC1`, the EC50 [7] is reported as 26 nM and the Activity [12] is reported as 105%.

`CCc1cnc(N2CCC(Oc3ncnc4cc(-c5ccc(S(C)(=O)=O)cc5)sc34)CC2)nc1` showed an EC50 [7] of 240 nM and an Activity [12] of 75%.

`CN(c1ncnc2cc(-c3ccc(S(C)(=O)=O)cc3)sc12)C1CCN(C(=O)C2CC2)CC1` gave an EC50 [7] of 173 nM and an Activity [12] of 72%.

For `CC(C)NC(=O)N1CCC(N(C)c2ncnc3cc(-c4ccc(S(C)(=O)=O)cc4)sc23)CC1`, the Activity [12] was 49%.

`CC(C)OC(=O)N1CCC(N(C)c2ncnc3cc(-c4ccc(S(C)(=O)=O)cc4)sc23)CC1` showed an EC50 [7] of 82 nM and an Activity [12] of 67%.

`CC(C)(C)OC(=O)N1CCC(Oc2ncnc3cc(-c4ccc(S(C)(=O)=O)cc4)sc23)CC1` gave an EC50 [7] of 100 nM and an Activity [12] of 64%.
